# Screens from PubChem.
# SR-BI HDL uptake: mouse SR-BI HDL lipid transfer inhibition; Q61009; ldlA[mSR-BI] CHO cells, DiI-HDL uptake fluorescence, 3 h; inhibition, % at 12.5 µM; 320,000 tested, 0.96% active;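 active = mean replicate inhibition of at least 70% and a set share of replicates each scoring 70 or more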;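 note: 0% = median of neutral control wells and 100% = median of positive control wells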
# CDK5 inh: blocks human CDK5/p35 kinase activity; Q00535+Q15078; Recombinant CDK5/p35, ADP-Glo luminescence, 60 min; AID 488839; 330,000 tested, 0.01% active; inhibition, % at 10 µM;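 active = highest replicate inhibition of at least 50% and at least 75% of replicates reaching 50%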;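 note: plate controls were DMSO neutral control for no effect and GW8510 at 10 µM for full effect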
# SR-BI DiI-HDL act: SR-BI HDL lipid transfer activation. CHO ldlA[mSR-BI] cells, DiI-HDL uptake fluorescence, 3 h; 100 = double the neutral-control signal. activation, % at 12.5 µM. 320,000 tested, 0.096% active. AID 504775;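 active = mean replicate activation of at least 60% and every replicate at or above 60%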;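 note: 0% = median plate neutral-control signal and 100% = twice that signal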
#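 Material: SR-BI-overexpressing, LDLR-lacking CHO cells | Dosing: Single compound concentration, delivered by pin transfer | Probe or stimulus: Labelled HDL, 10 µg/mL | Signal: Bottom-read cell fluorescence after medium removal, ex 550/em 595 nm | Schedule: 3 h, 37 °C | Evaluation: HDL uptake via cellular fluorescence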
# GSK3 alpha inh: human GSK-3 alpha kinase inhibition. P49840. ADP-Glo luminescence, 60 min. inhibition, % at 10 µM. 320,000 tested, 0.1% active;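 active = more than half of replicates show inhibition above 20%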;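 note: GST-tagged GSK-3 alpha with peptide substrate and 25 µM ATP; 0% = DMSO neutral wells and 100% = GW8510 positive control wells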
# GSK3B inh: blocks human GSK3beta kinase activity; GST-GSK3beta kinase, ADP-Glo luminescence, 60 min; active compounds read low; P49841; activity score (negative = inhibition), % at 10 µM; AID 2097; 300,000 tested, 0.038% active;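 active = more than half of replicate wells score below -50%, meaning over 50% inhibition versus plate controls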;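 note: 0% = median DMSO wells and -100% = median GW8510 positive control wells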
# Target sequence (P49841 whole entry, looked up): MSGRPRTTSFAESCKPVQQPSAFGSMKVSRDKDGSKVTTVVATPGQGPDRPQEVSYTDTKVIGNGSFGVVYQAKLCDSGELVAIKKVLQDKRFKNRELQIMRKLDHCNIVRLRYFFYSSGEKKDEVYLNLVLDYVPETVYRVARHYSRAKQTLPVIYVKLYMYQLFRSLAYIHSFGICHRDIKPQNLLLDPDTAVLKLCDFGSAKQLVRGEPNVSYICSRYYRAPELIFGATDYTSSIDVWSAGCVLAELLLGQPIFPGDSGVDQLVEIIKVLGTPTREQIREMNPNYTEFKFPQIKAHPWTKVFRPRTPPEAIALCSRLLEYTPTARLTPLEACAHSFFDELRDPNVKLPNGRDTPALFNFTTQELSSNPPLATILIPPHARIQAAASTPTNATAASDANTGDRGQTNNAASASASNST
#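 test system = GST-tagged human GSK3beta kinase, cell-free | reagent = 25 µM ATP with peptide substrate | dosing = one dose of 10 µM per compound | schedule = 60 min reaction, RT | detection = luminescent ADP-Glo measurement of ADP formed | control set = DMSO neutral wells and GW8510 at 20 µM as positive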
# Numbers without * were called inactive; . = not tested or not shown. Rows were chosen to be rich in hits. Some 1.1% of all compounds tested hit in one or more screens of this group.
SMILES,SR-BI HDL uptake,CDK5 inh,SR-BI DiI-HDL act,GSK3 alpha inh,GSK3B inh
CCN(CC)c1ccc(/C=C(/C#N)c2nc3ccc(C)cc3[nH]2)c(OC(C)C)c1,101.8*,0.1,-101.8,-0.9,-5.4
CS(=O)(=O)c1ccc(-c2sc3cc4c(cc3c2C(=O)NN2CCOCC2)OCO4)cc1,-11.0,-5.4,11.0,-0.6,.
O=C(NCc1cn2ccccc2n1)C1CCC(=O)N(Cc2ccccc2F)C1 (configuration not stated),-11.1,-1.1,11.1,-0.3,.
Cc1ccccc1OCCSc1nc2ccccc2n1CCC(=O)O,9.7,-0.7,-9.7,-4.2,1.4
CCCCn1nc(C(=O)N(C)CC(=O)Nc2ccc(F)c(F)c2F)ccc1=O,-7.1,0.6,7.1,3.2,.
NC(=O)c1cc([N+](=O)[O-])ccc1NCc1ccc(N)cc1,-4.3,4.5,4.3,0.7,.
CCOC(=O)N1CCc2cc(OC)c(OC)c3c2c1cc1cc(OC)c(OC)cc13,86.3*,-2.4,-86.3,.,.
Cn1c(=O)c2c(nc(N3CCOCC3)n2C)n(C)c1=O,-48.6,0.1,48.6,-3.3,0.3
COc1cc(C(=O)NCCC(C)C)ccc1OCc1ccc(Cl)cc1Cl,82.2*,-1.4,-82.2,-0.6,1.4
CSc1ccc(CN(C)C(=O)CNC(=O)c2sc3ccccc3c2Cl)cc1,7.3,0.0,-7.3,-0.8,-1.4
CCC(C)Nc1nc(N)c([N+](=O)[O-])c(Nc2ccccc2OC)n1 (configuration not stated),22.2,1.4,-22.2,65.7*,-54.6*
Cc1ccc(Nc2nc(NCCCN3CCOCC3)nc(N)c2[N+](=O)[O-])cc1C,27.7,0.0,-27.7,.,-30.9
COc1ccc(OC)c(/C=N/NC(=O)c2cc3c(OC)c(OC)ccc3[nH]2)c1,71.9*,0.6,-71.9,-1.5,2.7
Cc1ccccc1-n1c(SCC(=O)N/N=C/C=C/c2ccccc2[N+](=O)[O-])nc2ccccc2c1=O,78.7*,1.5,-78.7,-0.5,0.9
COc1ccc(NC(=O)NCc2ccncc2)c(OC)c1,4.2,-13.1,-4.2,-0.6,0.4
CN(C)c1ccc(C(=O)Nc2nc3c(s2)CCCC3)cc1,84.0*,0.8,-84.0,-4.7,-1.3
CCOC(=O)CS(=O)(=O)c1nc(-c2ccccc2)cc(C(F)(F)F)n1,98.0*,1.6,-98.0,-1.6,-1.5
O=C(NNC(=O)c1cc2ccccc2o1)c1ccc(F)cc1,-14.0,0.3,14.0,.,.
CCN(CC)S(=O)(=O)c1ccc(Cl)c(C(=O)NNC(=O)c2csc(N3CCOCC3)n2)c1,14.1,0.1,-14.1,.,.
Cc1ccc(OCC(=O)N2CCN(c3nnc(-c4ccc(C)cc4)c4ccccc34)CC2)cc1,78.5*,0.3,-78.5,.,-0.1
O=C(NC1CCN(c2ncccn2)CC1)c1ccccc1Cl,.,2.0,.,-2.9,-1.5
CC(C)(C)OC(=O)N1CCC(C(=O)N[C@H](C(=O)O)c2ccccc2)(c2ccccc2)CC1,.,-0.7,.,-1.5,-0.8
COc1cc(OC)c(OC)cc1/C=N/Nc1nc2ccccc2[nH]1,9.4,1.7,-9.4,-1.0,0.6
COC(=O)C=C1CCC2C3CC(F)C4(O)CC(=O)CCC4(C)C3C(=O)CC12C (configuration not stated),21.0,-0.4,-21.0,.,.
Cc1ccc(/C=C/C(=O)Nc2ccc([N+](=O)[O-])cc2)o1,74.7*,1.6,-74.7,1.0,3.5
SMILES,SR-BI HDL uptake,CDK5 inh,SR-BI DiI-HDL act,GSK3 alpha inh,GSK3B inh
CCCCc1ccc(N=N/C(C(=O)Nc2cc(OC)c(NC(C)=O)cc2OC)=C(/C)O)cc1,87.1*,1.2,-87.1,-2.8,-0.2
CC(=O)c1cccc(N=Nc2c(C)[nH]c3ccccc23)c1,28.5,1.3,-28.5,1.3,2.2
COc1ccc(-c2cc(OC)c3ccccc3n2)cc1,35.5,1.2,-35.5,2.0,1.6
COc1ccc(CNC(=O)COC(=O)c2cccs2)cc1,-9.3,1.0,9.3,-3.1,.
CCOc1ccc(/C=N/NC(=O)c2ccc(Cn3cc([N+](=O)[O-])cn3)o2)cc1,26.2,2.2,-26.2,-26.5,0.2
Cc1cccc(C(=O)c2c(N)sc3c2CCC(C)C3)c1 (configuration not stated),73.2*,-1.1,-73.2,0.1,-0.1
CCOc1cc(NC(=O)c2ccccn2)c(OCC)cc1NC(=O)c1cccc(C)c1,70.7*,-0.6,-70.7,.,2.0
Cc1cc(OC(C)C(=O)Nc2ccncc2)ccc1Cl (configuration not stated),-31.1,-0.5,31.1,0.2,1.4
Cc1ccccc1NC(=S)c1nc2ccccc2[nH]1,78.7*,-0.5,-78.6,-0.6,-0.1
Cc1ccc(/C=N/NC(=O)c2ccc(NC(=O)c3ccc(Cl)cc3)cc2)o1,49.9,0.9,-49.9,0.3,4.6
COc1ccc(N=Nc2c(C)[nH]c3ccccc23)cc1,87.9*,0.3,-87.9,-2.1,0.5
O=c1cc(-c2ccccc2Cl)oc2c([N+](=O)[O-])c(O)cc(O)c12,16.1,4.7,-16.1,39.3,-53.0*
CC(=O)c1cc(-c2ccc(F)cc2)n(CCC(=O)Nc2cc(C)[nH]n2)c1C,63.4,0.1,-63.4,56.0*,1.3
O=C(Cc1ccc(Cl)cc1Cl)NC1CCCCCC1,.,3.3,.,-0.3,1.7
CCOc1cc(-c2nc(-c3ccc(OC)cc3)no2)cc(OCC)c1OCC,75.1*,0.2,-75.1,-5.4,-0.9
Cc1nc2c(-c3ccc(F)cc3)c(C)nn2c(C)c1CCC(=O)NC(C)CCc1ccco1 (configuration not stated),62.6,0.3,-62.6,-2.4,1.8
COc1ccc2[nH]c(C(=O)N/N=C/c3ccccc3OC)cc2c1,.,1.5,.,3.3,-0.3
O=C(NCCc1ccccc1)c1ccc2c(c1)N(Cc1ccccc1)C(=O)CS2=O (configuration not stated),1.1,-0.7,-1.1,.,-0.2
CCOC(=O)C1=C(C)c2ccccc2N(C(=O)OC)C1(C)C(=O)OCC (configuration not stated),-13.5,-1.1,13.5,.,.
Cc1cccc(NC2=Nc3ccccc3N3C2=Nc2c(c(C)nn2-c2ccccc2)C3c2ccc(O)c(O)c2)c1 (configuration not stated),102.7*,-0.2,-102.6,-2.8,-5.5
COC(=O)/C(=C\Nc1ccc(Cl)cc1Cl)NC(=O)c1ccc(OC)cc1,83.1*,1.9,-83.1,-3.4,1.5
CCNC(=O)CON=C1c2ccccc2-c2ccccc21,47.6,-5.2,-47.6,-1.1,0.8
COc1cccc(Nc2nc(-c3cccc(N4C(=O)c5ccccc5C4=O)c3)cs2)c1,91.2*,-0.3,-91.2,-1.7,-1.3
Cc1cccc(OCC(=O)N2CCN(c3nnc(-c4ccccc4)c4ccccc34)CC2)c1,79.8*,0.7,-79.8,0.5,6.8
CCc1nn(C(C)C(=O)NCCN2CCN(c3cccc(C)c3C)CC2)c(=O)c2cc3occc3n12 (configuration not stated),80.2*,0.6,-80.2,1.1,-1.0
Nc1nc(Nc2cccc(Cl)c2)nc(NCc2ccco2)c1[N+](=O)[O-],39.3,0.3,-39.3,10.7,-3.5
COC(=O)C(=Cc1ccc(-c2ccsc2C(=O)OC)o1)C(=O)OC,23.6,0.5,-23.6,4.3,-2.0
